Experimental data pooled from the literature.
Protocols differ between the studies behind these lines. In brackets after ≈: the same amount, converted by molar mass.

NC(=O)c1ncn([C@@H]2O[C@H](CO)[C@@H](O)[C@H]2O)n1 — IC50 (Influenza A virus; viral replication, inhibitor, ELISA; MDCK, H1N1; 24 h): 3440 nM
CC1=CC(=O)c2c(O)cccc2C1=O — IC50 (HuCC-A1; cell growth or viability, MTT): 10800 nM
NC(=O)c1nc(F)c[nH]c1=O — EC50 (Influenza A virus; viral replication, inhibitor; MDCK, H1N1 WSN): 1570 nM
N.N.[Cl][Pt][Cl] — inhibition (SU-DHL-8; cell growth or viability, ATP luminescence; 10 µM, 72 h): 100%
CC(=O)NC[C@H]1CN(c2ccc(N3CCOCC3)c(F)c2)C(=O)O1 — MIC (Enterococcus; microbial growth, broth dilution; VRE): 2 µg/mL (≈ 5.93 µM)
Sc1ncnc2nc[nH]c12 — IC50 (Influenza A virus; viral replication, inhibitor, ELISA; MDCK, H1N1; 24 h): 11400 nM
CCN(CC)CCCC(C)Nc1ccnc2cc(Cl)ccc12 (stereo not shown) — IC50 (Plasmodium knowlesi; parasite growth, SYBR Green): 19.5 nM
CC(C)C(=O)OC[C@H]1O[C@@H](n2ccc(NO)nc2=O)[C@H](O)[C@@H]1O — IC50 (Influenza A virus; viral replication, inhibitor, ELISA; MDCK, H1N1; 24 h): 28300 nM
O=c1c2ccccc2[se]n1-c1ccccc1 — IC50 (Influenza A virus; viral replication; Vero, H1N1; 48 h): 1570 nM
CC[C@H](C)C[C@H](C)CCCCCCCCC(=O)N[C@H]1C[C@@H](O)[C@@H](NCCN)NC(=O)[C@@H]2[C@@H](O)CCN2C(=O)[C@H]([C@H](O)CCN)NC(=O)[C@H]([C@H](O)[C@@H](O)c2ccc(O)cc2)NC(=O)[C@@H]2C[C@@H](O)CN2C(=O)[C@H]([C@@H](C)O)NC1=O — MFC (Pichia kudriavzevii; microbial killing, broth dilution; ATCC14243; 48 h): 4 µg/mL (≈ 3.66 µM)
COC(=O)OCOc1c2n(ccc1=O)N([C@@H]1c3ccccc3SCc3c1ccc(F)c3F)[C@@H]1COCCN1C2=O — EC50 (Influenza A virus; viral replication, inhibitor; H1N1 PR/8): 7.57 nM
Nc1ccn([C@@H]2O[C@H](CO)[C@@H](O)C2(F)F)c(=O)n1 — IC50 (Influenza A virus; viral replication, inhibitor, ELISA; MDCK, H1N1; 24 h): 640 nM
N=C(CC(O)c1cc2c(F)cc(F)cc2c2cc(C(F)(F)F)ccc12)Nc1cccc(F)c1 (stereo not shown) — IC50 (Plasmodium knowlesi; parasite growth, SYBR Green): 6.4 nM
